Ecoli WT expand: growth inhibitors of E. coli BW25113 wild type; OD600 absorbance; growth inhibition, % at 100 µM; actives 0.15% (n = 98,000);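 active = growth inhibition above about 50% at one test dose, limit read from the data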;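 note: growth measured after 20 h incubation at 37 °C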
MMP13 inh: MMP13 (human) collagenase inhibition | P45452 | MMP-13 fTHP FRET cleavage, Mca fluorescence | inhibition, % at 4 µM | actives 0.07% (n = 65,000) | AID 570;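 active = inhibition above the mean of compound-free control plate wells plus 3 SD, cut at about 14% in these data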
Ecoli tolC: growth inhibitors of E. coli BW25113 tolC mutant; actives 2.2% (n = 65,000); AID 573; OD615; growth inhibition, % at 10 µM (by protocol);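 active = growth inhibition at or above a cutoff equal to the mean over every tested compound plus 3 SD, cut at about 60% in these data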;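 note: growth measured after 20 h incubation at 37 °C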
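Test system: tolC-deleted E. coli BW25113 | Medium: LB with kanamycin 50 µg/mL | Compound dosing: Single concentration, 10 µM final per compound | Schedule: 37 °C, 20 h exposure | Measured by: OD at 615 nm | Evaluation: Percent growth inhibition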
AP complement: orthogonal test for alternative complement pathway inhibitors. Human serum alternative complement pathway, LPS-coated ELISA, C3 deposition; tested in compound mixtures. inhibition, % at 5 µM. actives 0.08% (n = 62,000). AID 1235;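 active = inhibition above 30% in each of the two pooled mixtures holding the compound, so the lower value exceeds 30%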
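Test system: human serum alternative complement pathway, C3 deposition on LPS-coated wells; also added: Plate-bound LPS; doses: 5 µM per compound in ten-compound mixtures; schedule: 1 h at 37 °C; detection: Anti-C3 ELISA, OD 450 nm; evaluation: percent inhibition of C3 deposition onto LPS; repeats: two pool placements per compound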
E coli RNAP: blocks E. coli RNA polymerase transcription; P0A8V2; inhibition, %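 (tested at 10 µM)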; actives 0.2% (n = 62,000); AID 559; fluorescence transcription assay; in the data active = inhibition above about 20%
HePTP inh: blocks human HePTP tyrosine phosphatase. actives 0.64% (n = 110,000). AID 521. inhibition, % at 20 µM. recombinant HePTP phosphatase activity, OD absorbance; in the data active = inhibition above about 50%
Target sequence (P35236 whole entry, looked up): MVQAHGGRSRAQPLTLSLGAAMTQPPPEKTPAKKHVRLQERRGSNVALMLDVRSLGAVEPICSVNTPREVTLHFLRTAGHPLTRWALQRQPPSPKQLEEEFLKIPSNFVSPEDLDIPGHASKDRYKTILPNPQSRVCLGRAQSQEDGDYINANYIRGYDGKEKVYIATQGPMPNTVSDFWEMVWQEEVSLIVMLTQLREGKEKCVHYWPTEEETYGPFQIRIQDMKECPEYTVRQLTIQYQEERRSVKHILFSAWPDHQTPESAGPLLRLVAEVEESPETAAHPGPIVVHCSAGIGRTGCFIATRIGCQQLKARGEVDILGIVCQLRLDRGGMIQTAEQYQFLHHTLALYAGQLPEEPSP
Numbers stand for hits; ! = not confirmed by another sample. The entries come from a sample that favours hits as a whole.

For N#C/C(=C\c1ccc(-c2cccc(Cl)c2)o1)c1ccc(Cl)cc1 the results were HePTP inh inactive.
For COc1ccc(-c2c(Cc3ccccc3)nn(-c3ccccc3)c2N)cc1OC the results were HePTP inh inactive.
`O=S(=O)(NCCSCc1ccc(Cl)cc1Cl)c1ccc2c(c1)OCCO2` gave Ecoli WT expand inactive.
Screening CCOc1ccc(C(NC=O)c2ccc(OC)c(OC)c2)cc1 (stereo unspecified) returned HePTP inh inactive.
For COc1cc(/C=C2\N=C(c3ccccc3)OC2=O)cc(Br)c1OCc1c(C)no[n+]1[O-] the results were HePTP inh inactive.
Screening COc1ccc(N(CC(=O)Nc2ccc(I)cc2)S(=O)(=O)c2ccccc2)cc1 returned HePTP inh inactive.
O=C(NCc1ccccc1)c1c[nH]c2ccc(S(=O)(=O)Nc3ccc4c(c3)OCCO4)cc2c1=O was read as Ecoli WT expand inactive, MMP13 inh inactive, Ecoli tolC 61.2, AP complement inactive, E coli RNAP inactive and HePTP inh inactive.
Screening Cc1cc(N2CCN(c3ccccc3)CC2)nc(-c2ccccc2)n1 returned Ecoli WT expand inactive, MMP13 inh inactive, Ecoli tolC 77, AP complement inactive, E coli RNAP inactive and HePTP inh inactive.
O=C1NC(=Nc2cccnc2)S/C1=C\c1cccc(F)c1 was read as HePTP inh 65.7.
O=C(C(Sc1ccccc1)c1ccccc1)N1CCCC1 (stereo unspecified) was read as HePTP inh 102.1.
For COc1cc(-c2noc(-c3ccccc3Cl)n2)cc(OC)c1OC the results were HePTP inh inactive.
CNc1nc(Nc2cccc([N+](=O)[O-])c2)nc(OCC(F)(F)F)n1 was read as HePTP inh 105.
Cc1ccc(C)n1Cc1ccc(C(=O)O)cc1 was read as Ecoli WT expand inactive, MMP13 inh inactive, Ecoli tolC inactive, E coli RNAP inactive and HePTP inh 104!.
Screening Cc1cc(C)nc(NS(=O)(=O)c2ccc(NS(=O)(=O)c3ccc4c(c3)C(=O)c3ccccc3-4)cc2)n1 returned HePTP inh inactive.
For COCCCNS(=O)(=O)c1ccc(OC)cc1 the results were HePTP inh 98.
Cc1ccc(-c2noc(C3CCCN(C(=O)c4ccc(F)cc4F)C3)n2)cc1 (stereo unspecified) was read as Ecoli WT expand inactive, MMP13 inh inactive, Ecoli tolC inactive, AP complement inactive, E coli RNAP inactive and HePTP inh inactive.
Screening CCCn1c(=O)c(C(=O)Nc2cccc(C)c2)c(O)c2ccccc21 returned HePTP inh inactive.
Screening O=C(Oc1ccccc1)c1cc2ccccc2o1 returned Ecoli WT expand inactive, MMP13 inh inactive, Ecoli tolC 71, AP complement inactive, E coli RNAP inactive and HePTP inh inactive.
CCOC(=O)C1=C(c2ccccc2)NC(SCC(=O)Nc2cccc(C)c2)=C(C#N)C1c1ccco1 (stereo unspecified) was read as Ecoli WT expand inactive, MMP13 inh inactive, Ecoli tolC inactive, AP complement inactive, E coli RNAP inactive and HePTP inh inactive.
`CCCc1cc(-c2[nH]ncc2-c2ccc3c(c2)OCCCO3)c(O)cc1O` gave Ecoli WT expand inactive, MMP13 inh inactive, Ecoli tolC 100, AP complement inactive, E coli RNAP inactive and HePTP inh inactive.
For COc1ccc(O)c(CN2CCN(Cc3cccc([N+](=O)[O-])c3)CC2)c1 the results were HePTP inh inactive.
For On1onc2c3cc(-c4ccccc4)nc3ccc21 the results were Ecoli WT expand inactive, MMP13 inh inactive, Ecoli tolC 98, AP complement inactive, E coli RNAP inactive and HePTP inh inactive.
Clc1ccccc1CSc1nnc(-c2ccccn2)n1Cc1ccco1 was read as Ecoli WT expand inactive, MMP13 inh inactive, Ecoli tolC 91, AP complement inactive, E coli RNAP inactive and HePTP inh inactive.
Screening CCOc1ccc(C(=O)Nc2ccc3oc(-c4cccc(Cl)c4Cl)nc3c2)cc1[N+](=O)[O-] returned HePTP inh inactive.
`CCCCn1c(NC(=O)c2ccccc2)c(C#N)c2nc3ccccc3nc21` gave Ecoli WT expand inactive, MMP13 inh inactive, Ecoli tolC 67, AP complement inactive, E coli RNAP inactive and HePTP inh inactive.
Cc1cc(N2CCN(C(=O)c3ccco3)CC2)nc(-c2ccccc2)n1 was read as MMP13 inh inactive, Ecoli tolC inactive, AP complement inactive, E coli RNAP inactive and HePTP inh inactive.
For O=C(C(Sc1ccccc1)c1ccccc1)N1CCN(c2ccccc2F)CC1 (stereo unspecified) the results were Ecoli WT expand inactive.
Screening O=C1NC(=S)S/C1=C/c1ccc(O)c(Br)c1 returned HePTP inh 103.6.
Screening CCC(Oc1ccccc1)C(=O)Nc1nnc(C)s1 (stereo unspecified) returned Ecoli WT expand inactive, MMP13 inh inactive, Ecoli tolC inactive, AP complement inactive, E coli RNAP inactive and HePTP inh inactive.
For CCCOC(=O)c1ccc(-c2c(C)noc2-c2ccc(OC)cc2O)o1 the results were Ecoli WT expand inactive, MMP13 inh inactive, Ecoli tolC 99, AP complement inactive, E coli RNAP inactive and HePTP inh inactive.
`N#Cc1cn(CCOc2ccccc2F)c2ccccc12` gave Ecoli WT expand inactive, MMP13 inh inactive, Ecoli tolC 74, AP complement inactive and HePTP inh inactive.
O=C(c1cccc(COc2ccc(Cl)cc2Cl)c1)N1CCN(c2ccccn2)CC1 was read as Ecoli WT expand inactive, MMP13 inh inactive, Ecoli tolC 86, AP complement inactive, E coli RNAP inactive and HePTP inh inactive.
`O=C(N/N=C/C1CCCCC1)c1cc(Cl)ccc1O` gave Ecoli WT expand 50.
For CC(C)NS(=O)(=O)c1ccc(OCC(=O)N2CCCC2)c(Cl)c1 the results were Ecoli WT expand inactive.
Cc1ccc(C)n1-c1ccc(O)c(C(=O)O)c1 was read as HePTP inh 104.
`O=C(O)c1ccc2c(c1)C1C=CCC1C(c1ccc([N+](=O)[O-])cc1)N2` (stereo unspecified) gave HePTP inh 102.
COc1ccc(-n2c(NC(=O)c3ccc(Br)o3)c(C#N)c3nc4ccccc4nc32)cc1 was read as Ecoli WT expand inactive.
`COc1cc(NC(=O)c2ccc3c(c2)C(=O)N(C2CCCCC2)C3=O)c(C(=O)O)cc1OC` gave HePTP inh 102.8.
`CCOC(=O)C1CCN(Cc2cn[nH]c2-c2ccc(C)cc2)CC1` gave Ecoli WT expand inactive, MMP13 inh inactive, Ecoli tolC 92, AP complement inactive, E coli RNAP inactive and HePTP inh inactive.
`O=C(NCCCO)C1CC(=O)N(c2ccccc2)C1` (stereo unspecified) gave HePTP inh inactive.
Cc1ccc(Cn2nnc3c(=O)[nH]c(C4CCN(C(=O)c5cccs5)CC4)nc32)cc1 was read as Ecoli WT expand inactive, MMP13 inh inactive, Ecoli tolC inactive, AP complement inactive, E coli RNAP inactive and HePTP inh inactive.
Screening Clc1ccc(OCc2nn3c(C4CCCCC4)nnc3s2)cc1 returned Ecoli WT expand inactive, MMP13 inh inactive, Ecoli tolC 97, AP complement inactive, E coli RNAP inactive and HePTP inh inactive.
Screening O=C1CC2c3ccccc3C1C1C(=O)N(c3ccccc3)C(=O)C21 (stereo unspecified) returned HePTP inh 103.3.
CC(C)(C)NC(=O)CN(Cc1ccccc1)S(=O)(=O)c1ccc(Br)cc1 was read as HePTP inh inactive.
CN(C)c1ccc(-c2nn3c(-c4ccncc4)nnc3s2)cc1 was read as MMP13 inh inactive, Ecoli tolC 84.2, AP complement inactive, E coli RNAP inactive and HePTP inh inactive.

Screening results: PubChem BioAssay, several laboratories
